Published values from different studies.
Lines come from different studies, so protocols differ.
Target: Protein kinase C iota type (PRKCI, Homo sapiens, UniProt P41743)
Residues used in one study (P41743 1-596): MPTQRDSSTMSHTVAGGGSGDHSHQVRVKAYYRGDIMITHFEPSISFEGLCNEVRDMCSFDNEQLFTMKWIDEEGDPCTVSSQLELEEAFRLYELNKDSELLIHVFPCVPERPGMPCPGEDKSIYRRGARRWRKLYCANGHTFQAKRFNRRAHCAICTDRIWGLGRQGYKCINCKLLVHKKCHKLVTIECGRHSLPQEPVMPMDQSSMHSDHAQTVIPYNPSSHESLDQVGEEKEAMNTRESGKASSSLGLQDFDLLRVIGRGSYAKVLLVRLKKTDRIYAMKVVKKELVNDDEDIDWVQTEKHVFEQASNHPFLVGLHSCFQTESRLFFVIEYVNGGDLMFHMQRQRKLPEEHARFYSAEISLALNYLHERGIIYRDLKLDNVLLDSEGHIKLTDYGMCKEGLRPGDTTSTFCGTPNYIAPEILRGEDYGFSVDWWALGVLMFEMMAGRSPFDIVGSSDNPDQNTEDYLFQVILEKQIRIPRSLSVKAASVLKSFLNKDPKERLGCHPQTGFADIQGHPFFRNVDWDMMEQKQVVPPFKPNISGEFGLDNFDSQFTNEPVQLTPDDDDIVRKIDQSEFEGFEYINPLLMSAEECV

SMILES	assay	conditions	measurement	result
CN(C)C1CCN(CC#Cc2nn(C3CCCC3)c3nc(NCc4ccccc4)ncc23)C1 (stereo not drawn)	enzyme activity, inhibitor, FRET	10 µM	inhibition	6%
c1ccc(CNc2nc(N3CCOc4ccccc43)nc3c2CCCC3)cc1	target engagement in cells, inhibitor, chemoproteomics	20 mM	inhibition	-0.4%
CC(C)(O)[C@H]1CC[C@H](Nc2ccc3ncc(-c4cccc(C(F)(F)F)c4)n3n2)CC1	enzyme activity, inhibitor	1 µM	remaining activity	128%
CNCc1ccc(-c2cc(-c3nc(-c4ccc(S(=O)(=O)C(C)C)cc4)cnc3N)on2)cc1	enzyme activity, inhibitor	2 µM	inhibition	1%
CCN(CC)c1ccc(C2=NNC(=O)CC2C)cc1[N+](=O)[O-] (stereo not drawn)	enzyme activity, inhibitor	10 µM	remaining activity	108%
Cc1c[nH]c2nccc(Oc3c(F)cc(Nc4cc(Cl)nc(N)n4)cc3F)c12	cell-free assay, competition with immobilised ligand	0.1 µM	remaining binding	100%
CCCOc1ccc(OC)c(F)c1C(=O)c1ccc(C(=O)N[C@@H]2CNC[C@H]2NC(=O)c2ccc3[nH]ncc3c2)cc1	enzyme activity, inhibitor	10 µM	remaining activity	89%
Cc1ccc(NC(=O)c2ccc(C)c(C(F)(F)F)c2)cc1C#Cc1nn(C2CCC(O)CC2)c2ncnc(N)c12 (stereo not drawn)	cell-free assay	10 µM	remaining signal	91%
COc1cc(-c2cc(-c3ccc(N4CCNCC4)cc3)cnc2C)cc(OC)c1OC	enzyme activity, inhibitor	1 µM	inhibition	18%
C[C@H](c1cccc(C#N)c1)n1cc(Cl)cc(C(N)=O)c1=N	cell-free assay, competition with immobilised ligand	1 µM	remaining binding	100%
O=C1Nc2ccc(Cl)cc2C1=Cc1cc(Cl)c(O)c(Cl)c1	cell-free assay	0.5 µM	remaining signal	94.1%
CCN(CC)CCNC(=O)c1c(C)[nH]c(/C=C2\C(=O)Nc3ccc(F)cc32)c1C	enzyme activity, inhibitor	10 µM	inhibition	1%
CCS(=O)(=O)c1cc2cc(C[C@@](O)(CC(C)(C)c3ccc(F)cc3C(N)=O)C(F)(F)F)[nH]c2cn1	cell-free assay, competition with immobilised ligand	1 µM	remaining binding	100%
Cc1cnc(NC2CCOCC2)nc1-n1cnc(C(=O)NC(CN)c2cc(F)cc(Cl)c2)c1 (stereo not drawn)	enzyme activity, inhibitor, radiometric	1 µM	remaining activity	106%
CO[C@@H](C)c1c(Nc2ccc([C@@H](N(C)C(=O)C3CCS(=O)(=O)CC3)C(F)(F)F)cc2)cnc2cc(Cl)nn12	cell-free assay, competition with immobilised ligand	1 µM	remaining binding	76%
CC(C)(C)c1nc(-c2cccc(NS(=O)(=O)c3c(F)cccc3F)c2F)c(-c2ccnc(N)n2)s1	enzyme activity, inhibitor, radiometric	1 µM	remaining activity	100%
O=C(NC[C@@H]1[C@H]2CN(C(=O)OCc3cc(C(F)(F)F)cc(C(F)(F)F)c3)C[C@@H]12)c1ccc2[nH]nnc2c1	cell-free assay, competition with immobilised ligand	1 µM	remaining binding	98%
N#CCCc1ccc2c(c1)-c1[nH]c3ccc([N+](=O)[O-])cc3c1CC(=O)N2	cell-free assay	0.5 µM	remaining signal	65.3%
O=C(Nc1cnc(Oc2ccc(F)cc2)nc1)N1CCc2ncccc2[C@@H]1c1ccc(F)cc1	cell-free assay, competition with immobilised ligand	1 µM	remaining binding	98%
CCCS(=O)(=O)Nc1ccc(F)c(C(=O)c2c[nH]c3ncc(-c4ccc(Cl)cc4)cc23)c1F	enzyme activity, inhibitor	1 µM	inhibition	< 10%
Cc1ccc(C(=O)NCc2ccsc2)cc1C#Cc1cn(C(C)C)c2ncnc(N)c12	enzyme activity, inhibitor	1 µM	activity vs control	96%
COc1cc2ncnc(Nc3ccc(Oc4ccccc4)c(C)c3C)c2cc1OC	enzyme activity, inhibitor	1 µM	inhibition	-4%
C[C@@H]1CN(c2cc(-c3nn(C)c4ccc(OC5(C)CC5)cc34)ncn2)C[C@H](C)O1	cell-free assay, competition with immobilised ligand	1 µM	remaining binding	100%
O=C(Nc1cnn(-c2csc(C(=O)NC3COC3)c2)c1)Nc1c(F)cccc1Cl	enzyme activity, inhibitor	5 µM	remaining activity	87.4%
CCCCNc1ncc2c(-c3ccc(F)cc3)nn(C[C@H]3CC[C@H](N)CC3)c2n1	target engagement in cells, inhibitor, chemoproteomics	20 mM	inhibition	-5.8%
Cc1cc(NC(=O)c2cccc(S(F)(F)(F)(F)F)c2)cc(-n2ccn3nc(-c4cccnc4)cc23)c1	cell-free assay, competition with immobilised ligand	1 µM	remaining binding	80.4%
N[C@@H]1CCN(c2nccc(-c3cnn4ncccc34)n2)C1	binding	1 µM	remaining binding	33%
